Measurements published in ChEMBL document CHEMBL3600347, “Syntheses and in Vitro Antiplasmodial Activity of Aminoalkylated Chalcones and Analogues” (J Nat Prod, 2015).

Key:
[1] = tested on: Plasmodium falciparum; assay: Antiplasmodial activity chloroquinone-sensitive Plasmodium falciparum NF54 by parasite lactate dehydrogenase assay; format: functional, organism-based
Summary of the method: (§1)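 Asexual erythrocytic P. falciparum stages kept in continuous culture (modified Trager–Jensen). Growth inhibition read by parasite lactate dehydrogenase assay (modified Makler). Samples run in triplicate on one or two separate occasions. IC50 from full dose–response curves by nonlinear curve fitting. Chloroquine served as internal standard to monitor conditions.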

[2] = tested on: Plasmodium falciparum; assay: Antiplasmodial activity chloroquinone-sensitive Plasmodium falciparum D10 by parasite lactate dehydrogenase assay; format: functional, organism-based; summary of the method: as §1
[3] = Selectivity index, ratio of IC50 for CHO cells to IC50 for chloroquinone-sensitive Plasmodium falciparum D10; conditions: hamster, CHO cells versus Plasmodium falciparum D10
[4] = tested on: Plasmodium falciparum; assay: Antiplasmodial activity chloroquinone-resistant Plasmodium falciparum Dd2 by parasite lactate dehydrogenase assay; format: functional, organism-based
Summary of the method: (§2)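 Asexual erythrocyte-stage P. falciparum kept in continuous culture by a modified Trager–Jensen method. Growth inhibition was read by a modified Makler parasite lactate dehydrogenase assay. Samples were run in triplicate on one or two separate occasions, with chloroquine as internal standard. IC50 was taken from full dose–response curves by nonlinear curve fitting.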

[5] = tested on: CHO; assay: Cytotoxicity against CHO cells by MTT assay; format: cell-based, Cricetulus griseus
Summary of the method: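 Chinese hamster ovary cells; viability by MTT assay (modified Mosmann). Samples prepared as for antiplasmodial testing. Emetine reference in every experiment, started at 100 μg/mL and serially diluted 10-fold in complete medium to six concentrations, lowest 0.001 μg/mL. IC50 from dose–response curves.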

[6] = Selectivity index, ratio of IC50 for CHO cells to IC50 for chloroquinone-sensitive Plasmodium falciparum D10; format: toxicity, cell-based; conditions: hamster; for selectivity ratio: CHO cells versus Plasmodium falciparum D10, read-out: Ratio IC50; for Ratio IC50: cho
Summary of the method: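 Selectivity index computed as CHO-cell IC50 (MTT) divided by P. falciparum IC50 from the pLDH assay, for a representative subset of compounds.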

[7] = tested on: Plasmodium falciparum; assay: Resistance index, ratio of IC50 for chloroquinone-resistant Plasmodium falciparum Dd2 to IC50 for chloroquinone-sensitive Plasmodium falciparum D10; format: functional
[8] = tested on: Plasmodium falciparum; assay: Resistance index, ratio of IC50 for […] to IC50 for chloroquinone-[…] Plasmodium falciparum K1; format: functional
[9] = tested on: Plasmodium falciparum; assay: Antiplasmodial activity chloroquinone-resistant Plasmodium falciparum K1 by parasite lactate dehydrogenase assay; format: functional, organism-based; summary of the method: as §2

## c1ccc(CN2CCCCC2)cc1
[1]; Plasmodium falciparum, NF54
  IC50: > 5000 nM

## Oc1ccccc1CN1CCCCC1
[1]; Plasmodium falciparum, NF54
  IC50: > 5000 nM

## CCc1ccc(C(=O)/C=C/c2ccc(CN3CCCCC3)c(O)c2)cc1
[2]; Plasmodium falciparum, D10
  IC50: 140 nM
[3]
  selectivity ratio: 47
[4]
  IC50: 210 nM
[5]; Cricetulus griseus, CHO
  IC50: 6590 nM

## Oc1ccc(CCCc2ccc(C(F)(F)F)cc2)cc1CN1CCCCC1 [listing 1 of 2 here]
[1]; Plasmodium falciparum, NF54
  IC50: 280 nM

## CCc1ccc(CCCc2ccc(CN3CCCCC3)c(O)c2)cc1 [listing 1 of 2 here]
[1]
  IC50: 60 nM

## NC(=O)c1ccc(CCCc2ccccc2)cc1
[1]; Plasmodium falciparum, NF54
  IC50: > 4000 nM

## CC(C)Nc1ccc(CCCc2cccc(O)c2)cc1
[1]; Plasmodium falciparum, NF54
  IC50: > 3000 nM

## Oc1cc(CCCc2ccc(CCCc3ccc(CN4CCCCC4)c(O)c3)cc2)ccc1CN1CCCCC1
[1]; Plasmodium falciparum, NF54
  IC50: 60 nM

## Cc1ccc(S(=O)(=O)Oc2cc(CCCc3ccc(F)cc3)ccc2CN2CCCCC2)cc1
[1]; Plasmodium falciparum, NF54
  IC50: > 2000 nM

## Oc1cc(CCCc2ccc3ccccc3c2)ccc1CN1CCCCC1
[1]; Plasmodium falciparum, NF54
  IC50: 40 nM

## COc1ccc(C(=O)/C=C/c2cccc(O)c2)cc1
[2]; Plasmodium falciparum, D10
  IC50: 11300 nM

## COc1ccc(C(=O)/C=C/c2ccc(CN3CCCCC3)c(O)c2)cc1
[2]; Plasmodium falciparum, D10
  IC50: 830 nM
[6]
  selectivity ratio: 237
[5]; Cricetulus griseus, CHO
  IC50: 197000 nM

## O=C(/C=C/c1ccc(CN2CCCC2)c(O)c1)c1ccccc1
[2]; Plasmodium falciparum, D10
  IC50: 6540 nM

## COc1ccc(C(=O)/C=C/c2cc(CN3CCCCC3)c(O)c(OC)c2)cc1
[2]; Plasmodium falciparum, D10
  IC50: 2810 nM

## COc1ccc(C(=O)/C=C/c2ccc(CN3CCOCC3)c(O)c2)cc1
[2]; Plasmodium falciparum, D10
  IC50: 4900 nM

## COc1ccc(C(=O)/C=C/c2ccc(O)c(CN3CCN(C)CC3)c2)cc1
[2]; Plasmodium falciparum, D10
  IC50: 3770 nM

## COc1ccc(C(=O)/C=C/c2ccc(CN3CCCC3)c(O)c2)cc1
[2]; Plasmodium falciparum, D10
  IC50: 5750 nM

## CCN1CCN(Cc2ccc(/C=C/C(=O)c3ccc(OC)cc3)cc2O)CC1
[2]; Plasmodium falciparum, D10
  IC50: 2740 nM

## COc1ccc(C(=O)/C=C/c2ccc(CN(C)C)c(O)c2)cc1
[2]; Plasmodium falciparum, D10
  IC50: 2520 nM

## COc1ccc(C(=O)/C=C/c2ccc(O)c(CN(C)C)c2)cc1
[2]; Plasmodium falciparum, D10
  IC50: > 3000 nM

## O=C(/C=C/c1ccc(O)c(CN2CCCCC2)c1)c1ccc(C(F)(F)F)cc1
[2]; Plasmodium falciparum, D10
  IC50: 170 nM
[6]
  selectivity ratio: 49
[4]
  IC50: 200 nM
[5]; Cricetulus griseus, CHO
  IC50: 8220 nM

## O=C(/C=C/c1ccc(CN2CCCCC2)c(O)c1)c1ccc(Br)cc1
[2]; Plasmodium falciparum, D10
  IC50: 150 nM
[6]
  selectivity ratio: 50
[4]
  IC50: 210 nM
[5]; Cricetulus griseus, CHO
  IC50: 7270 nM

## O=C(/C=C/c1ccc(CN2CCCCC2)c(O)c1)c1ccc(F)cc1
[2]; Plasmodium falciparum, D10
  IC50: 100 nM
[6]
  selectivity ratio: 796
[4]
  IC50: 710 nM
[5]; Cricetulus griseus, CHO
  IC50: 77200 nM

## O=C(/C=C/c1ccc(CN2CCCCC2)c(O)c1)c1ccccn1
[2]; Plasmodium falciparum, D10
  IC50: 1370 nM

## O=C(/C=C/c1ccc(CN2CCCCC2)c(O)c1)c1ccc[nH]1
[2]; Plasmodium falciparum, D10
  IC50: 2420 nM

## O=C(/C=C/c1ccc(CN2CCCCC2)c(O)c1)c1cccs1
[2]; Plasmodium falciparum, D10
  IC50: 2730 nM

## Cc1ccc(C(=O)/C=C/c2ccc(CN3CCCCC3)c(O)c2)cc1
[2]; Plasmodium falciparum, D10
  IC50: > 3000 nM

## O=C(CCc1ccc(CN2CCCCC2)c(O)c1)c1ccc(F)cc1
[1]; Plasmodium falciparum, NF54
  IC50: 260 nM

## O=C(CCc1ccc(CN2CCCCC2)c(O)c1)c1cccs1
[2]; Plasmodium falciparum, D10
  IC50: 190 nM
[6]
  selectivity ratio: 895
[4]
  IC50: 270 nM
[5]; Cricetulus griseus, CHO
  IC50: 168000 nM

## O=C(CCc1ccc(CN2CCCCC2)c(O)c1)c1ccc[nH]1
[2]; Plasmodium falciparum, D10
  IC50: > 3000 nM

## COc1ccc(CCCc2cccc(O)c2)cc1
[2]; Plasmodium falciparum, D10
  IC50: > 30000 nM

## COc1ccc(CCCc2ccc(CN3CCCCC3)c(O)c2)cc1
[2]
  IC50: 210 nM
[6]
  Ratio IC50: 332
[5]; cho
  IC50: 69800 nM

## COc1ccc(CCCc2cc(O)c(CN3CCCCC3)cc2CN2CCCCC2)cc1
[2]; Plasmodium falciparum, D10
  IC50: 60 nM
[6]
  selectivity ratio: 3510
[7]
  Ratio IC50: 1.47
[4]
  IC50: 80 nM
[5]; Cricetulus griseus, CHO
  IC50: 200000 nM

## Oc1ccc(CCCc2ccc(C(F)(F)F)cc2)cc1CN1CCCCC1 [listing 2 of 2 here]
[2]; Plasmodium falciparum, D10
  IC50: 10 nM
[7]
  Ratio IC50: 5.8
[4]
  IC50: 30 nM

## Oc1cc(CCCc2ccc(F)cc2)ccc1CN1CCCCC1
[2]
  IC50: 70 nM

## Cc1ccc(CCCc2ccc(CN3CCCCC3)c(O)c2)cc1
[2]; Plasmodium falciparum, D10
  IC50: 90 nM
[6]
  selectivity ratio: 56
[7]
  Ratio IC50: 3.06
[4]
  IC50: 270 nM
[5]; Cricetulus griseus, CHO
  IC50: 4950 nM

## CCc1ccc(CCCc2ccc(CN3CCCCC3)c(O)c2)cc1 [listing 2 of 2 here]
[1]
  IC50: 180 nM
[3]
  selectivity ratio: 138
[5]; Cricetulus griseus, CHO
  IC50: 25200 nM

## Oc1cc(CCCc2cccs2)ccc1CN1CCCCC1
[1]; Plasmodium falciparum, NF54
  IC50: 50 nM
[8]
  Ratio IC50: 0.48
[9]
  IC50: 20 nM

## CC(C)Nc1ccc(CCCc2ccc(CN3CCCCC3)c(O)c2)cc1
[1]; Plasmodium falciparum, NF54
  IC50: 180 nM

## Oc1ccc(CCCc2ccccc2)cc1CN1CCCCC1
[1]; Plasmodium falciparum, NF54
  IC50: 60 nM

## Oc1cc(CCCc2ccccc2)ccc1CN1CCCCC1
[1]; Plasmodium falciparum, NF54
  IC50: 140 nM

## Oc1cc(CCCc2ccccc2)ccc1CN1CCNCC1
[1]; Plasmodium falciparum, NF54
  IC50: 2810 nM

## CN1CCN(Cc2ccc(CCCc3ccccc3)cc2O)CC1
[1]; Plasmodium falciparum, NF54
  IC50: 790 nM

## CCN1CCN(Cc2ccc(CCCc3ccccc3)cc2O)CC1
[1]; Plasmodium falciparum, NF54
  IC50: 410 nM

## Oc1cc(CCCc2ccccc2)ccc1CN1CCCC1
[1]; Plasmodium falciparum, NF54
  IC50: 40 nM

## Oc1cc(CCCc2ccccc2)ccc1CN1CCOCC1
[1]; Plasmodium falciparum, NF54
  IC50: 750 nM

## CN(C)Cc1ccc(CCCc2ccccc2)cc1O
[1]; Plasmodium falciparum, NF54
  IC50: 90 nM

## COc1ccc(CCCc2ccc(CN3CCCCC3)c(O)c2)cc1.Cl
[2]
  IC50: 70 nM
[6]
  Ratio IC50: 3063
[7]
  Ratio IC50: 1
[4]
  IC50: 70 nM
[5]; cho
  IC50: 211000 nM

## Cl.Oc1cc(CCCc2ccc(F)cc2)ccc1CN1CCCCC1
[2]
  IC50: 30 nM
[6]
  selectivity ratio: 5830
[7]
  Ratio IC50: 0.79
[4]
  IC50: 20 nM
[5]; Cricetulus griseus, CHO
  IC50: 163000 nM

## Cl.Oc1cc(CCCc2ccccc2)ccc1CN1CCCCC1
[2]; Plasmodium falciparum, D10
  IC50: 20 nM
[6]
  selectivity ratio: 7030
[7]
  Ratio IC50: 1.35
[4]
  IC50: 30 nM
[5]; Cricetulus griseus, CHO
  IC50: 162000 nM

## CCc1ccc(CN2CCCCC2)c(O)c1
[1]; Plasmodium falciparum, NF54
  IC50: 1040 nM

## CC(=O)CCc1ccc(CN2CCCCC2)c(O)c1
[1]; Plasmodium falciparum, NF54
  IC50: 1710 nM

## Oc1cc(CCc2ccccc2)ccc1CN1CCCCC1
[1]; Plasmodium falciparum, NF54
  IC50: 120 nM

## Oc1cc(CCCc2ccc(-c3ccccc3)cc2)ccc1CN1CCCCC1
[1]; Plasmodium falciparum, NF54
  IC50: 80 nM

## O=C(/C=C/c1cccc(O)c1)c1ccccc1 [3-HYDROXY CHALCONE]
[2]; Plasmodium falciparum, D10
  IC50: 15700 nM

## CC[C@H]1CN2CCc3cc(OC)c(OC)cc3[C@@H]2C[C@@H]1C[C@H]1NCCc2cc(OC)c(OC)cc21 [EMETINE]
[5]; Cricetulus griseus, CHO
  IC50: 30 nM
